Measured values from ChEMBL document CHEMBL1134668, “Hydrazinonaphthalene and azonaphthalene thrombopoietin mimics are nonpeptidyl promoters of megakaryocytopoiesis” (J Med Chem, 2001).

Columns and labels:
Thrombopoietin receptor = molecular target: T1, Thrombopoietin receptor (Homo sapiens, UniProt P40238); assay: Effective concentration for thrombopoietin luciferase activity was determined in BAF-3 cells; format: cell-based, BaF3
T1 sequence (P40238 whole entry): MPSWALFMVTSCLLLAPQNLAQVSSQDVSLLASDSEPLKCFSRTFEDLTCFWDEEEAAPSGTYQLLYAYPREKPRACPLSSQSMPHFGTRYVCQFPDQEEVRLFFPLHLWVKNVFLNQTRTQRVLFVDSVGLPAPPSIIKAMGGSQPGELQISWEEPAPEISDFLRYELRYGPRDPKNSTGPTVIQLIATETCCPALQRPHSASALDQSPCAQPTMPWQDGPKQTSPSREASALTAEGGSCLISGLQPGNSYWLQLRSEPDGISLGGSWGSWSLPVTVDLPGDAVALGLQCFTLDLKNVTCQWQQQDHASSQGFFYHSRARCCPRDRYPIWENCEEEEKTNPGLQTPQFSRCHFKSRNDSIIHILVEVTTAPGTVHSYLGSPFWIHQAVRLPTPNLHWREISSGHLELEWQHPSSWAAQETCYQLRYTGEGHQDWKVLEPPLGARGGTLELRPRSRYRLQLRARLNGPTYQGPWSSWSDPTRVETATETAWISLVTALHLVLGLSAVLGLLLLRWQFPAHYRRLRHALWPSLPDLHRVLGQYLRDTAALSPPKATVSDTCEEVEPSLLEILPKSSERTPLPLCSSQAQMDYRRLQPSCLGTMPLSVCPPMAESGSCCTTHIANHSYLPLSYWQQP

[1] = molecular target: T2, Thrombopoietin receptor (Homo sapiens) (UniProt P40238); assay: Thrombopoietin luciferase activity in BAF-3 cells; format: cell-based; settings: BaF3
T2 sequence (whole entry): T1 sequence (P40238 whole entry)

[2] = Compound tested for UT7/TPO cell proliferation activity (%TPO) using proliferation assay.; format: functional, Homo sapiens
How it was run: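 UT7/TPO cells kept in IMDM/10% FBS/glutamine plus rhTPO, starved overnight without TPO. Cells (0.2 × 10^6/mL) in starving medium incubated with compounds (0.32% DMSO final) or rhTPO, 37 °C, 5% CO2, 72 h. Pellet DNA content read by BrdU kit. Mean value over control as % of maximal-TPO response, duplicates, plotted vs concentration for EC50.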

[3] = Compound tested for CD34+ cell differentiation activity (%TPO) using CD34+ differentiation assay; format: functional, Homo sapiens
How it was run: (§1)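 Human bone marrow CD34+ cells from light density marrow cells (2 × 10^6 cells/mL) in IMDM with 20% v/v FCS and rhSCF 100 ng/mL, cultured with sample or TPO (maximal 100 ng/mL) for 10 days at 5% CO2 and 4% O2. Stained with FITC-anti-CD41 and FITC-anti-IgG1 isotype control, formaldehyde-fixed, flow cytometry; %CD41 = CD41 positive minus isotype positive.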

[4] = Effective concentration (EC50) required to inhibit CD34 cell differentiation; format: functional; settings: Homo sapiens; how it was run: as §1

SMILES | EC50 (Thrombopoietin receptor) [nM] | Efficacy [1] [%] | Efficacy [2] [%] | Efficacy [3] [%] | EC50 [4] [nM]
COc1ccc2ccc(O)c(/N=N/c3c(O)cc(S(=O)(=O)O)c4ccccc34)c2c1 | 300 | 85 | – | – | –
Cc1[nH]n(-c2ccc(I)cc2)c(=O)c1/N=N/c1c(O)cc(S(=O)(=O)O)c2ccccc12 | 300 | 81 | 100 | 60 | –
Cc1ccc(-n2[nH]c(C)c(/N=N/c3c(O)cc(S(=O)(=O)O)c4ccccc34)c2=O)cc1C | 40 | 100 | 90 | 100 | 200
O=S(=O)(O)c1cc(O)c(/N=N/c2ccc3ccccc3c2O)c2ccccc12 | 70 | 87 | – | – | –
Cc1[nH]n(-c2ccc(C(=O)O)cc2)c(=O)c1/N=N/c1c(O)cc(S(=O)(=O)O)c2ccccc12 | – | < 5 | – | – | –
Cc1ccc(-n2[nH]cc(/N=N/c3c(O)cc(S(=O)(=O)O)c4ccccc34)c2=O)cc1C | 100 | 95 | – | – | –
Cc1ccc(-n2[nH]c(C)c(/N=N/c3c(O)cc(C(=O)O)c4ccccc34)c2=O)cc1C | 1000 | 24 | – | – | –
CCOC(=O)c1[nH]n(-c2ccc(C(C)(C)C)cc2)c(=O)c1/N=N/c1c(O)cc(S(=O)(=O)O)c2ccccc12 | 2000 | 56 | – | – | –
Cc1[nH]n(-c2cccc(C(C)(C)C)c2)c(=O)c1/N=N/c1c(O)cc(S(=O)(=O)O)c2ccccc12 | 70 | 71 | – | – | –
Cc1[nH]n(-c2cccc([N+](=O)[O-])c2)c(=O)c1/N=N/c1c(O)cc(S(=O)(=O)O)c2ccccc12 | 300 | 28 | – | – | –
Cc1[nH]n(-c2ccccc2Cl)c(=O)c1/N=N/c1c(O)cc(S(=O)(=O)O)c2ccccc12 | > 30000 | 6 | – | – | –
O=S(=O)(O)c1cc(O)c(/N=N/c2c(O)cc(O)c3ccccc23)c2ccccc12 | 5000 | 16 | – | – | –
Cc1[nH]n(-c2ccccc2)c(=O)c1/N=N/c1c(O)cc(S(=O)(=O)O)c2ccccc12 | 2000 | 26 | – | – | –
O=S(=O)(O)c1cc(O)c(/N=N/c2ccc(O)c3ccc(O)cc23)c2ccccc12 | – | < 5 | – | – | –
Cc1[nH]n(-c2ccccc2)c(=O)c1/N=N/c1c(O)cc(C(=O)O)c2ccccc12 | 5000 | 21 | – | – | –
Cc1[nH]n(-c2ccc(S(=O)(=O)O)cc2)c(=O)c1/N=N/c1c(O)cc(S(=O)(=O)O)c2ccccc12 | – | < 5 | – | – | –
O=S(=O)(O)c1ccc(/N=N/c2c(O)ccc3ccccc23)c2ccccc12 | – | < 5 | – | – | –
Oc1ccc2ccccc2c1/N=N/c1c(O)ccc2ccccc12 | – | < 5 | – | – | –
Cc1[nH]n(-c2ccccn2)c(=O)c1/N=N/c1c(O)cc(S(=O)(=O)O)c2ccccc12 | 7000 | 24 | – | – | –
CCNS(=O)(=O)c1cccc(-n2[nH]c(C)c(/N=N/c3c(O)cc(S(=O)(=O)O)c4ccccc34)c2=O)c1 | 10000 | 25 | – | – | –

SMILES | EC50 (Thrombopoietin receptor) [nM] | Efficacy [1] [%] | Efficacy [2] [%] | Efficacy [3] [%] | EC50 [4] [nM]
O=C(Nc1c(O)cc(S(=O)(=O)O)c2ccccc12)c1c(O)ccc2ccccc12 | – | < 5 | – | – | –
Cc1[nH]n(-c2ccc(F)cc2)c(=O)c1/N=N/c1c(O)cc(S(=O)(=O)O)c2ccccc12 | 500 | 39 | – | – | –
Cc1[nH]n(CCO)c(=O)c1/N=N/c1c(O)cc(S(=O)(=O)O)c2ccccc12 | – | < 5 | – | – | –
O=C(O)c1cccc2c(/N=N/c3c(O)cc(S(=O)(=O)O)c4ccccc34)c(O)ccc12 | – | < 5 | – | – | –
COc1cc(O)c2ccccc2c1/N=N/c1c(O)cc(S(=O)(=O)O)c2ccccc12 | 3000 | 19 | – | – | –
Cc1[nH]n(-c2ccc(Cl)cc2)c(=O)c1/N=N/c1c(O)cc(S(=O)(=O)O)c2ccccc12 | 2000 | 47 | 75 | – | –
O=C(O)c1cc2ccccc2c(/N=N/c2c(O)cc(S(=O)(=O)O)c3ccccc23)c1O | 10000 | 48 | – | – | –
O=S(=O)(O)c1cc(O)c(/N=N/c2c(O)c(O)cc3ccccc23)c2ccccc12 | 2000 | 26 | – | – | –
Cc1[nH]n(-c2ccc(S(C)(=O)=O)cc2)c(=O)c1/N=N/c1c(O)cc(S(=O)(=O)O)c2ccccc12 | 3000 | 18 | – | – | –
Cc1ccc(-n2[nH]c(-c3ccccc3)c(/N=N/c3c(O)cc(S(=O)(=O)O)c4ccccc34)c2=O)cc1C | 900 | 92 | – | – | –
CC(C)(C)c1ccc(-n2[nH]c(N)c(/N=N/c3c(O)cc(S(=O)(=O)O)c4ccccc34)c2=O)cc1 | 5000 | 87 | – | – | –
Cc1n[nH]c(O)c1/N=N/c1c(O)cc(S(=O)(=O)O)c2ccccc12 | – | < 5 | – | – | –
Cc1[nH]n(-c2cc(Cl)c(S(=O)(=O)O)cc2Cl)c(=O)c1/N=N/c1c(O)cc(S(=O)(=O)O)c2ccccc12 | – | < 5 | – | – | –
Cc1[nH]n(-c2ccccc2[N+](=O)[O-])c(=O)c1/N=N/c1c(O)cc(S(=O)(=O)O)c2ccccc12 | 8000 | 19 | – | – | –
Cc1[nH]n(-c2ccc(O)cc2)c(=O)c1/N=N/c1c(O)cc(S(=O)(=O)O)c2ccccc12 | – | < 5 | – | – | –
CC(C)(C)c1ccc(-n2[nH]c(C(=O)O)c(/N=N/c3c(O)cc(S(=O)(=O)O)c4ccccc34)c2=O)cc1 | – | < 5 | – | – | –
O=S(=O)(O)c1cc(O)c(/N=N/c2c(O)c3ccccc3c3ccccc23)c2ccccc12 | 200 | 61 | – | – | –
Cc1[nH]n(-c2ccc(C(F)(F)F)cc2)c(=O)c1/N=N/c1c(O)cc(S(=O)(=O)O)c2ccccc12 | 100 | 39 | 100 | – | –
O=[N+]([O-])c1cc(O)c(/N=N/c2c(O)ccc3ccccc23)c2ccccc12 | – | < 5 | – | – | –
Cc1ccc(-n2[nH]c(C)c(/N=N/c3c(O)cc(C(=O)O)c4ccccc34)c2=O)cc1 | 2000 | 47 | – | – | –

SMILES | EC50 (Thrombopoietin receptor) [nM] | Efficacy [1] [%] | Efficacy [2] [%] | Efficacy [3] [%] | EC50 [4] [nM]
O=S(=O)(O)c1cc(O)c(/N=N/c2c(O)ccc3ccc(O)cc23)c2ccccc12 | 2000 | 31 | – | – | –
CCOc1nn(-c2ccc(C)c(C)c2)c(O)c1/N=N/c1c(O)cc(S(=O)(=O)O)c2ccccc12 | 600 | 80 | – | – | –
Cc1[nH]n(-c2ccc(C(C)C)cc2)c(=O)c1/N=N/c1c(O)cc(S(=O)(=O)O)c2ccccc12 | 70 | 100 | – | – | –
Cc1ccc(-n2[nH]c(C)c(/N=N/c3c(O)cc(S(=O)(=O)O)c4ccccc34)c2=O)cc1 | 2000 | 53 | 90 | – | –
Cc1ccc(-n2[nH]c(C(C)(C)C)c(/N=N/c3c(O)cc(S(=O)(=O)O)c4ccccc34)c2=O)cc1C | 300 | 72 | – | – | –
Cc1[nH]n(Cc2ccccc2)c(=O)c1/N=N/c1c(O)cc(S(=O)(=O)O)c2ccccc12 | > 30000 | 32 | – | – | –
Cc1[nH]n(-c2cc(S(=O)(=O)O)ccc2Cl)c(=O)c1/N=N/c1c(O)cc(S(=O)(=O)O)c2ccccc12 | – | < 5 | – | – | –
Cc1ccccc1-n1[nH]c(C)c(/N=N/c2c(O)cc(S(=O)(=O)O)c3ccccc23)c1=O | 10000 | 30 | – | – | –
Cc1[nH]n(-c2ccc([N+](=O)[O-])cc2)c(=O)c1/N=N/c1c(O)cc(S(=O)(=O)O)c2ccccc12 | 400 | 63 | – | – | –
Cc1[nH]n(-c2ccc(OCc3ccccc3)cc2)c(=O)c1/N=N/c1c(O)cc(S(=O)(=O)O)c2ccccc12 | 200 | 34 | – | – | –
Cc1[nH]n(-c2cccc(C(F)(F)F)c2)c(=O)c1/N=N/c1c(O)cc(S(=O)(=O)O)c2ccccc12 | 40 | 62 | – | 95 | 100
Cc1[nH]n(C(C)(C)C)c(=O)c1/N=N/c1c(O)cc(S(=O)(=O)O)c2ccccc12 | – | < 5 | – | – | –
Cc1ccc(O)c(/N=N/c2c(O)cc(S(=O)(=O)O)c3ccccc23)c1 | 3000 | 28 | – | – | –
Cc1[nH]n(-c2ccc(Cl)c(Cl)c2)c(=O)c1/N=N/c1c(O)cc(S(=O)(=O)O)c2ccccc12 | 200 | 67 | 70 | – | –
O=S(=O)(O)c1cc(O)c(NCc2c(O)ccc3ccccc23)c2ccccc12 | – | < 5 | – | – | –
CC(C)(C)OC(=O)c1[nH]n(-c2ccc(C(C)(C)C)cc2)c(=O)c1/N=N/c1c(O)cc(S(=O)(=O)O)c2ccccc12 | 200 | 32 | – | – | –
Cc1cccc(-n2[nH]c(C)c(/N=N/c3c(O)cc(S(=O)(=O)O)c4ccccc34)c2=O)c1 | 700 | 34 | – | – | –
Cc1[nH]n(C)c(=O)c1/N=N/c1c(O)cc(S(=O)(=O)O)c2ccccc12 | – | < 5 | – | – | –
O=S(=O)(O)c1cc(O)c(/N=C/c2c(O)ccc3ccccc23)c2ccccc12 | – | < 5 | – | – | –
O=S(=O)(O)c1cc(O)c(/N=N/c2c(O)ccc3cc(O)ccc23)c2ccccc12 | 2000 | 16 | – | – | –
